Ecoli rRNA inh: selective bacterial rRNA inhibition in E. coli. 350,000 compounds, 1.6% hits. GFP signal change (wild-type ribosome), % (test concentration not listed). E. coli WT GFP vs humanized-ribosome RFP mutants, fluorescence, 24 h; hits give low values; DMSO median 0, no signal -100;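 active = significant combined selectivity score with lowered wild-type GFP, culture density cut under 30%, mutant RFP and density less affected; inactive = any of these conditions unmet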
DENV2 CPE rescue: DENV2-induced cell death inhibition; DENV2-infected cells, cytopathic effect rescue, plate reader; CPE inhibition, % at 9.99 µM; 350,000 compounds, 1.7% hits; AID 651640; in the data active = CPE inhibition above about 20%, passing the limit was not always enough; tested in BHK-21 cells;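 also: 0% = median of neutral control wells and 100% = median of positive control wells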
Cneo AK release: causes C. neoformans cell lysis; adenylate kinase release luminescence, 4 h; normalised: neutral wells 0, clomiphene wells 100; lysis activity, % at 15 µM; 360,000 compounds, 0.2% hits;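 active = mean lysis activity across replicates of at least 80%, whatever share of replicates individually reach that level; inactive = mean lysis activity below 80%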
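Material – log-phase Cryptococcus neoformans yeast cells · Input – 5 × 10^6 yeast cells/mL · Medium – fresh YPD growth medium · Doses – single compound concentration per well · Timing – static 4 h at 37 °C with compound, 1 h detection · Detection – adenylate kinase release luminescence · Read-out – signal increase indicating cell lysis · Control set – Clomiphene as positive lysis control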
miR-122 sensor: miR-122 inhibition in Huh7 cells; activation (reporter increase), % at 12.5 µM; 340,000 compounds, 0.3% hits; AID 602342; Huh7 miR-122 Renilla luciferase sensor, 48 h; neutral wells = 0, positive control = 100;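 active = mean replicate activation score at least 90 and every replicate individually at or above 90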;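 also: higher luciferase means less miR-122 activity so hits act as miR-122 inhibitors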
E-sel inducer: induces E-selectin expression in human endothelial cells; P16581; HUVEC E-selectin immunofluorescence imaging; normalized: neutral wells 0, TNF-alpha wells 100; AID 686992; activation, % at 7.58 µM; 260,000 compounds, 0.37% hits;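 active = mean E-selectin-positive cell signal at least 10% of the positive control, reached in at least 60% of replicates, without over 20% cell loss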
Target sequence (P16581 whole entry, looked up): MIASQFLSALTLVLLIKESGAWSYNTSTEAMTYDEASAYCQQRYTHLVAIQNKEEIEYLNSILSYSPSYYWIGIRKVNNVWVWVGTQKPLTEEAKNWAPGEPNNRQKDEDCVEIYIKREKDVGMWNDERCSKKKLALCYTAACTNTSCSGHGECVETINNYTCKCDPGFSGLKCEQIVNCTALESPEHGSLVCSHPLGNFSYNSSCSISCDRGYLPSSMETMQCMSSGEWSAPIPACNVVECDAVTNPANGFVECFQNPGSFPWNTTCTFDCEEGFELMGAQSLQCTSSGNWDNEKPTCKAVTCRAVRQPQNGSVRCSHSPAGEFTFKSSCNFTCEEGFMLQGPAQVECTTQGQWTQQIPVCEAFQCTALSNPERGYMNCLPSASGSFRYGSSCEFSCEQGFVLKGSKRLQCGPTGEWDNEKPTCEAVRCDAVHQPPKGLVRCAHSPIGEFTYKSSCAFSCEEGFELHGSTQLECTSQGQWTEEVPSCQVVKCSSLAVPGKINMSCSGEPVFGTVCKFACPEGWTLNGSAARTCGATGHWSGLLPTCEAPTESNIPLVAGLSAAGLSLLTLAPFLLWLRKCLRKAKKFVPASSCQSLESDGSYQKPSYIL
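Test system: HUVEC; input: 3,000 HUVEC/well; measured by: immunofluorescence imaging; read-out: % PE-positive cells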
Active calls of the source: *; / = no result shown; [ ] = remark or other dose. In the library only some 3.1% were active in any assay of this set; here they are far more common.

SMILES	Ecoli rRNA inh	DENV2 CPE rescue	Cneo AK release	miR-122 sensor	E-sel inducer
COc1cccc(C(=O)Nc2ccc3c(c2)C(=O)N(C)C[C@H](OC)[C@@H](C)CN(C)[C@H](C)CO3)c1	0	-1	44	14[16.7 µM]	0
O=C(Nc1ccccc1)C1=C[C@H](C2CCCCC2)C[C@H](OCc2ccc(CO)cc2)O1	4	-1	54	7	0
C[C@@H]1CN([C@H](C)CO)C(=O)c2cc(NC(=O)Cc3cn(C)c4ccccc34)ccc2O[C@H]1CN(C)Cc1ccc(Cl)c(Cl)c1	-1	0	64	-5[16.7 µM]	51*
COc1ccc(NC(=O)Nc2cccc3c2O[C@@H](CN(C)Cc2ccccc2)[C@@H](C)CN([C@@H](C)CO)C3=O)cc1	0	-6	38	39[16.7 µM]	0
CSc1ccccc1NC(=S)N/N=C/c1cccn1Cc1ccc(F)cc1	-21*	4	/	/	1
CCNC(=O)C[C@H]1CC[C@@H]2[C@@H](COc3ccc(NC(=O)Nc4cccc(F)c4)cc3C(=O)N2C)O1	-8	-5	2	1[16.7 µM]	1
CC(C)NC(=O)N[C@H]1C=C[C@H](CC(=O)N2CCCCC2)O[C@H]1CO	-1	5	-1	3[16.7 µM]	-1
CC(C)CC1NC(=O)c2cc3ccccc3cc2-n2c1nc1ccc(F)cc1c2=O (centres undefined)	-4	11	-1	-1	0
Cc1cccc(C)c1NC(=O)C1C(c2ccc3c(c2)OCO3)=Nc2ccccc2N1C(=O)c1ccccn1 (centres undefined)	5	-3	/	/	119*
O=S(=O)(Nc1ccc(-n2cccc2)cc1)c1ccc(Cl)c(Cl)c1	-45*	3	/	-2	/
COC(=O)c1cc(Cl)cc2c(C)c(C3(O)CCCCC3)[nH]c12	-8	-18	-2	-9	0
COc1ccc(C(=O)NNC(=O)c2ccc(S(=O)(=O)N3CCCCC3)cc2)cc1	5	-5	/	/	1
C[C@H]1CN([C@@H](C)CO)C(=O)c2cc(NC(=O)Nc3ccc(F)cc3)ccc2O[C@H]1CN(C)Cc1ccccc1	-2	25*	4	-15[16.7 µM]	0
C=CCNC(=O)[C@@H]1[C@H]2C(=O)O[C@H](c3ccccc3)[C@H](c3ccccc3)N2[C@H](c2ccc(O)cc2)[C@@]12C(=O)Nc1ccc(C#CCC(C(=O)OC)C(=O)OC)cc12	/	32*	3	/	/
COc1ccc(/C=N/NC(=O)c2ccccc2O)cc1Cn1cc(Cl)cn1	/	/	0	-7	/
COc1ccc(CN2C(=O)COc3ccccc32)cc1	5	-1	-1	-6	0
CCCNC(=O)N[C@H]1C=C[C@H](CC(=O)N2CCN(C)CC2)O[C@@H]1CO	0	25*	-1	/	0
O=C(CN1CCOCC1)N1CCCCN2[C@H](CO)[C@H](c3ccc(C#Cc4ccccc4F)cc3)[C@@H]2C1	5	48*	0	12[16.7 µM]	1
CN(C)C(=O)[C@@]1(Cc2ccccc2CN=[N+]=[N-])COC(c2ccc(OCCCO)cc2)=N1	/	-2	55	/	/
CN(c1ccccc1)S(=O)(=O)c1cccc(NC(=O)CCN2C(=O)C3CCCCC3C2=O)c1 (centres undefined)	-29*	-1	6	-5	0
O=C(N/N=C/c1cccnc1)c1ccc(CN2c3cccc4cccc(c34)S2(=O)=O)cc1	-18*	-6	-1	5	6
C[C@@H](NC(=O)C[C@H]1CC[C@H]2[C@@H](COC[C@H](O)CN2Cc2cc(F)ccc2F)O1)c1ccccc1	1	-2	44	-3[16.7 µM]	0
CCn1c(=S)sc2c(=O)n(CC(=O)Nc3ccc(Cl)cc3)c(C)nc21	-20*	-3	-1	0	0
COc1ccc(CN(C)C[C@@H]2Oc3ccc(NC(=O)C4CC4)cc3C(=O)N([C@H](C)CO)C[C@H]2C)cc1	0	/	106*	58[16.7 µM]	0
O=C(Nc1cccc(C(=O)O)c1)/C(=C\c1ccccc1)NC(=O)c1ccccc1	-26	0	-2	/	/
SMILES	Ecoli rRNA inh	DENV2 CPE rescue	Cneo AK release	miR-122 sensor	E-sel inducer
CC(C)NC(=O)Nc1ccc2c(c1)CC(=O)N([C@H](C)CO)C[C@H](C)[C@@H](CN(C)S(=O)(=O)c1ccc(Cl)cc1)O2	0	-6	1	-6[16.7 µM]	/
NS(=O)(=O)c1cccc(NC(=O)Nc2ccc(Cl)cc2)c1	-31*	2	-3	-1	0
COc1cccc(S(=O)(=O)Nc2ccc3c(c2)[C@@H]2C[C@H](CC(=O)NCc4cccc(F)c4)O[C@@H](CO)[C@@H]2O3)c1	-13	2	0	11[16.7 µM]	0
O=C(C[C@@H]1C[C@H]2c3cc(NS(=O)(=O)c4ccc(F)cc4)ccc3O[C@H]2[C@H](CO)O1)NCc1ccc(Cl)cc1	-57	6	4	64[16.7 µM]	0
COc1cccc(NC(=O)CN(C)C(=O)c2ccccc2Sc2ccccc2C#N)c1	-18*	-5	2	0	/
O=C(C[C@H]1CC[C@@H]2[C@H](COC[C@H](O)CN2C(=O)Nc2ccc(Cl)cc2)O1)NCC1CC1	-24*	-1	-2	-3[16.7 µM]	0
